Experimental data pooled from the literature.
Each line is one published result; the experiments were not run side by side.
Organism: Staphylococcus aureus
Read-out: microbial growth

SMILES	technique	strain	setting	MIC
Cc1ccc2nc(-c3ccccc3O)[nH]c2c1	broth dilution	ATCC43300 MRSA	drug-resistant strain	256 µg/mL
O=[N+]([O-])c1ccc(/C=N/Nc2nc(Nc3ccccc3)nc(N3CCOCC3)n2)o1	–	–	–	29 µM
COc1ccc(-c2nc3ccccc3[nH]2)cc1OC	broth dilution	ATCC43300 MRSA	drug-resistant strain	256 µg/mL
COC(=O)c1cc(-c2ccc(NC(=O)Nc3ccc(Cl)c(Cl)c3)cc2)on1	broth dilution	ATCC29213	–	> 64 µg/mL
c1ccc(CCOC2CCCc3c2[nH]c2ccccc32)cc1 (stereo not shown)	broth dilution	ATCC29213	–	> 16 µg/mL
C=CCCCCCCCCC(=O)C(F)(F)P(=O)(O)O	–	ATCC33591 MRSA	drug-resistant strain	> 200 µg/mL
CC1(C)S[C@@H]2[C@H](NC(=O)[C@H](N)c3ccccc3)C(=O)N2[C@H]1C(=O)O	–	USA300	–	64 µg/mL
Cc1ccc2nc(-c3ccc(Cl)c(Cl)c3)n(Cc3ccccc3)c2c1	broth dilution	ATCC43300 MRSA	drug-resistant strain	32 µg/mL
CN[C@H](CC(C)C)C(=O)N[C@H]1C(=O)N[C@@H](CC(N)=O)C(=O)N[C@H]2C(=O)N[C@H]3C(=O)N[C@H](C(=O)N[C@H](C(=O)O)c4cc(O)cc(O)c4-c4cc3ccc4O)[C@H](O)c3ccc(c(Cl)c3)Oc3cc2cc(c3O[C@@H]2O[C@H](CO)[C@@H](O)[C@H](O)[C@H]2O[C@H]2C[C@](C)(N)[C@H](O)[C@H](C)O2)Oc2ccc(cc2Cl)[C@H]1O	–	ATCC33591	drug-resistant strain	1.56 µg/mL
CNC(=O)c1cc(Oc2ccc(NC(=O)Nc3cccc(C(F)(F)F)c3)cc2)ccn1	–	NCTC8325	–	> 100 µM
COc1cccc(-c2nc3ccccc3n2Cc2ccccc2)c1	broth dilution	ATCC43300 MRSA	drug-resistant strain	256 µg/mL
COC(=O)c1cccc(Oc2ccc(NC(=O)Nc3ccc(Cl)c(C(F)(F)F)c3)cc2)c1	–	NCTC8325	–	0.5 µM
Cc1ccc2nc(-c3cccc(O)c3)[nH]c2c1	broth dilution	ATCC43300 MRSA	drug-resistant strain	64 µg/mL
COC(=O)c1cc(-c2cccc(NC(=O)Nc3ccc(OC)cc3)c2)on1	broth dilution	ATCC29213	–	> 64 µg/mL
Fc1ccc(-c2nc3ccccc3[nH]2)cc1	broth dilution	ATCC43300 MRSA	drug-resistant strain	512 µg/mL
COC(=O)c1cc(-c2cccc(NC(=S)Nc3ccc(F)cc3)c2)on1	broth dilution	ATCC29213	–	> 64 µg/mL
O=C(CCCCC1CCCCC1)CP(=O)(O)O	–	ATCC33591 MRSA	drug-resistant strain	> 200 µg/mL
COC(=O)c1cc(-c2cccc(NC(=O)Nc3ccc(Cl)cc3)c2)on1	broth dilution	ATCC29213	–	> 64 µg/mL
CC1(C)CC[C@]2(C(=O)O)CC[C@]3(C)C(=CC[C@@H]4[C@@]5(C)CC[C@H](O)C(C)(C)[C@@H]5CC[C@]43C)[C@@H]2C1	–	USA400	–	256 µg/mL
